Data from ChEMBL document CHEMBL1165943, “Design and synthesis of new anticancer pyrimidines with multiple-kinase inhibitory effect” (Bioorg Med Chem, 2010).
Activity calls are given as the source filed them. No cut-off for these calls is given here.

Columns and labels:
[1] = test system: SF-539; experiment: Growth inhibition of human SF539 cells after 48 hrs by sulforhodamine B assay; type: functional, cell-based; settings: for CC50: read-out: LC50 (the source's name)
In short: (§1)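 Cells grown in RPMI 1640 with 5% FBS and 2 mM L-glutamine, seeded at 5,000–40,000 cells/well according to doubling time. After 24 h, time-zero plates are TCA-fixed. Five concentrations (10-fold or ½log dilutions, DMSO stocks) are applied for 48 h at 37 °C, 5% CO₂. Cells are TCA-fixed, SRB-stained and read at 515 nm. IC₅₀ is taken from [(Ti−Tz)/(C−Tz)]×100 = 50.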

[2] = test system: OVCAR-3; experiment: Growth inhibition of human OVCAR-3 cells after 48 hrs by sulforhodamine B assay; type: functional, cell-based; settings: OVCAR-3, 48 h; for CC50: read-out: LC50 (the source's name); in short: as §1
[3] = test system: OVCAR-3; experiment: Cytotoxicity against human OVCAR-3 cells assessed as cell growth at 100 nM after 48 hrs by sulforhodamine B assay; type: functional; settings: OVCAR-3, 48 h, read-out: Activity
[4] = test system: SK-MEL-2; experiment: Cytotoxicity against human SK-MEL-2 cells assessed as cell growth at 100 nM after 48 hrs by sulforhodamine B assay; type: functional; settings: SK-MEL-2, 48 h, read-out: Activity
[5] = test system: 786-0; experiment: Cytotoxicity against human 786-0 cells assessed as cell growth at 100 nM after 48 hrs by sulforhodamine B assay; type: functional; settings: 786-0, 48 h, read-out: Activity
In short: (§2)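 Cells grown in RPMI 1640 with 5% FBS and 2 mM L-glutamine, seeded at 5,000–40,000 cells/well by doubling time. Time-zero plates TCA-fixed after 24 h. Five concentrations (10-fold or half-log dilutions from DMSO stock) added; 48 h at 37 °C, 5% CO2. Cold TCA fixation (final 10%, 60 min, 4 °C), 0.4% SRB stain, dye solubilized in 10 mM trizma base, A515.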

[6] = test system: SF-295; experiment: Growth inhibition of human SF295 cells after 48 hrs by sulforhodamine B assay; type: functional, cell-based; settings: SF-295, 48 h; for CC50: read-out: LC50 (the source's name); in short: as §1
[7] = test system: K562; experiment: Growth inhibition of human K562 cells after 48 hrs by sulforhodamine B assay; type: functional, cell-based; settings: for CC50: read-out: LC50 (the source's name); in short: as §1
[8] = test system: BT-549; experiment: Growth inhibition of human BT549 cells after 48 hrs by sulforhodamine B assay; type: functional, cell-based; settings: BT-549, 48 h; for CC50: read-out: LC50 (the source's name)
In short: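 Five-dose SRB assay. Cells in RPMI 1640 with 5% FBS and 2 mM L-glutamine were seeded at 5,000–40,000 cells/well, with a TCA-fixed time-zero plate (Tz) taken at 24 h. Compound stocks were in DMSO, serially diluted 10-fold or ½-log to five concentrations, and incubated 48 h at 37 °C. Plates were stained with SRB and read at 515 nm. IC₅₀ was taken where [(Ti−Tz)/(C−Tz)]×100 = 50.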

[9] = test system: SW-620; experiment: Cytotoxicity against human SW620 cells assessed as cell growth at 0.01 uM after 48 hrs by sulforhodamine B assay; type: functional; settings: SW-620, 48 h, read-out: Activity
[10] = test system: UACC-62; experiment: Cytotoxicity against human UACC62 cells assessed as cell growth at 1 uM after 48 hrs by sulforhodamine B assay; type: functional; settings: UACC-62, 48 h, read-out: Activity
[11] = test system: SN12C; experiment: Cytotoxicity against human SN12C cells assessed as cell growth at 1 uM after 48 hrs by sulforhodamine B assay; type: functional; settings: read-out: Activity
[12] = test system: NCI/ADR-RES; experiment: Cytotoxicity against human NCI/ADR-RES cells assessed as cell growth at 0.001 uM after 48 hrs by sulforhodamine B assay; type: functional; settings: read-out: Activity
[13] = test system: SN12C; experiment: Cytotoxicity against human SN12C cells assessed as cell growth at 0.001 uM after 48 hrs by sulforhodamine B assay; type: functional; settings: read-out: Activity
[14] = test system: COLO 205; experiment: Cytotoxicity against human COLO205 cells assessed as cell growth at 10 uM after 48 hrs by sulforhodamine B assay; type: functional; settings: COLO 205, 48 h, read-out: Activity; in short: as §2
[15] = test system: BT-549; experiment: Cytotoxicity against human BT549 cells assessed as cell growth at 0.01 uM after 48 hrs by sulforhodamine B assay; type: functional; settings: BT-549, 48 h, read-out: Activity; in short: as §2
[16] = test system: MDA-MB-231; experiment: Cytotoxicity against human MDA-MB-231 cells assessed as cell growth at 10 uM after 48 hrs by sulforhodamine B assay; type: functional; settings: MDA-MB-231, 48 h, read-out: Activity
[17] = test system: 786-0; experiment: Cytotoxicity against human 786-0 cells assessed as cell growth at 1 uM after 48 hrs by sulforhodamine B assay; type: functional; settings: 786-0, 48 h, read-out: Activity; in short: as §2
[18] = test system: HCT-15; experiment: Cytotoxicity against human HCT15 cells assessed as cell growth at 1 uM after 48 hrs by sulforhodamine B assay; type: functional; settings: HCT-15, 48 h, read-out: Activity
[19] = test system: OVCAR-4; experiment: Cytotoxicity against human OVCAR4 cells assessed as cell growth at 1 uM after 48 hrs by sulforhodamine B assay; type: functional; settings: OVCAR-4, 48 h, read-out: Activity
[20] = test system: SNB-19; experiment: Cytotoxicity against human SNB19 cells assessed as cell growth at 100 nM after 48 hrs by sulforhodamine B assay; type: functional; settings: SNB-19, 48 h, read-out: Activity
[21] = test system: SF-539; experiment: Cytotoxicity against human SF539 cells assessed as cell growth at 0.001 uM after 48 hrs by sulforhodamine B assay; type: functional; settings: SF-539, 48 h, read-out: Activity
[22] = test system: SW-620; experiment: Cytotoxicity against human SW620 cells assessed as cell growth at 100 nM after 48 hrs by sulforhodamine B assay; type: functional; settings: SW-620, 48 h, read-out: Activity
[23] = test system: MOLT-4; experiment: Growth inhibition of human MOLT4 cells after 48 hrs by sulforhodamine B assay; type: functional, cell-based; settings: MOLT-4, 48 h; for CC50: read-out: LC50 (the source's name); in short: as §1
[24] = test system: LOX IMVI; experiment: Growth inhibition of human LOXIMVI cells after 48 hrs by sulforhodamine B assay; type: functional, cell-based; settings: for CC50: read-out: LC50 (the source's name); in short: as §1
[25] = test system: U-251; experiment: Growth inhibition of human U251 cells after 48 hrs by sulforhodamine B assay; type: functional, cell-based; settings: for CC50: read-out: LC50 (the source's name); in short: as §1
[26] = test system: KM12; experiment: Cytotoxicity against human KM12 cells assessed as cell growth at 0.01 uM after 48 hrs by sulforhodamine B assay; type: functional; settings: KM12, 48 h, read-out: Activity
[27] = test system: ACHN; experiment: Cytotoxicity against human ACHN cells assessed as cell growth at 100 nM after 48 hrs by sulforhodamine B assay; type: functional; settings: read-out: Activity; in short: as §2
[28] = test system: Malme-3M; experiment: Cytotoxicity against human MALME-3M cells assessed as cell growth at 0.01 uM after 48 hrs by sulforhodamine B assay; type: functional; settings: read-out: Activity
[29] = test system: EKVX; experiment: Growth inhibition of human EKVX cells after 48 hrs by sulforhodamine B assay; type: functional, cell-based; settings: for CC50: read-out: LC50 (the source's name); in short: as §1

SMILES: CC(=O)Nc1cccc(-c2ccc(-c3ccnc(NC(=O)Nc4cc(C(F)(F)F)cc(C(F)(F)F)c4)n3)cn2)c1.Cl
- GI50 ([1]; Homo sapiens, SF-539, 48 h): 5.48 µM
- TGI ([1]; Homo sapiens, SF-539, 48 h): 18.9 µM
- IC50 ([1]; Homo sapiens, SF-539, 48 h, read-out: IC50): 5.48 µM
- CC50 ([1]; Homo sapiens, SF-539, 48 h): 44.3 µM
- GI50 [2]: 1.85 µM
- IC50 [2]: 1.85 µM
- TGI [2]: 4.23 µM
- CC50 [2]: 9.69 µM
- growth at 0.1 µM [3]: 67%
- growth at 0.1 µM [4]: 96%
- growth at 0.1 µM [5]: 62%
- GI50 [6]: 1.27 µM
- IC50 [6]: 1.27 µM
- TGI [6]: 6.19 µM
- CC50 [6]: > 100 µM
- TGI [7]: inactive
- GI50 ([7]; K562, 48 h): 1.87 µM
- IC50 ([7]; K562, 48 h): 1.87 µM
- CC50 ([7]; K562, 48 h): > 100 µM
- GI50 [8]: 7.07 µM
- IC50 [8]: 7.07 µM
- TGI [8]: 20.4 µM
- CC50 [8]: 46.3 µM
- growth at 0.01 µM [9]: 95%
- growth at 1 µM [10]: 12%
- growth at 1 µM [11]: 49%
- growth at 0.001 µM [12]: 95%
- growth at 0.001 µM [13]: 94%
- growth at 10 µM [14]: 3%
- growth at 0.01 µM [15]: 91%
- growth at 10 µM [16]: -71%
- growth at 1 µM [17]: 25%
- growth at 1 µM [18]: 18%
- growth at 1 µM [19]: 4%
- growth at 0.1 µM [20]: 90%
- growth at 0.001 µM [21]: 97%
- growth at 0.1 µM [22]: 97%
- GI50 [23]: 1.98 µM
- IC50 [23]: 1.98 µM
- TGI [23]: > 100 µM
- CC50 [23]: > 100 µM
- GI50 [24]: 1.79 µM
- IC50 [24]: 1.79 µM
- TGI [24]: inactive
- CC50 [24]: > 100 µM
- GI50 ([25]; Homo sapiens, U-251, 48 h): 2 µM
- IC50 ([25]; Homo sapiens, U-251, 48 h): 2 µM
- TGI ([25]; Homo sapiens, U-251, 48 h): 5.32 µM
- CC50 ([25]; Homo sapiens, U-251, 48 h): 18.9 µM
- growth at 0.01 µM [26]: 99%
- growth at 0.1 µM [27]: 93%
- growth at 0.01 µM [28]: 88%
- GI50 [29]: 1.44 µM
- IC50 [29]: 1.44 µM
- TGI [29]: 5.71 µM
- CC50 [29]: > 100 µM

SMILES: CC(=O)c1ccccc1-c1ccc(-c2ccnc(NC(=O)Nc3cc(N4CCOCC4)cc(C(F)(F)F)c3)n2)cn1
- TGI ([1]; Homo sapiens, SF-539, 48 h): > 100 µM
- CC50 ([1]; Homo sapiens, SF-539, 48 h): > 100 µM
- IC50 ([1]; sf-539): Not Active
- GI50 [2]: 6.18 µM
- IC50 [2]: > 100 µM
- TGI [2]: > 100 µM
- CC50 [2]: > 100 µM
- growth at 0.1 µM [3]: 109%
- growth at 0.1 µM [4]: 102%
- growth at 0.1 µM [5]: 98%
- GI50 [6]: 40.2 µM
- IC50 [6]: 9.04 µM
- TGI [6]: > 100 µM
- CC50 [6]: > 100 µM
- GI50 ([7]; K562, 48 h): > 100 µM
- IC50 ([7]; K562, 48 h): > 100 µM
- TGI ([7]; K562, 48 h): > 100 µM
- CC50 ([7]; K562, 48 h): > 100 µM
- TGI [8]: > 100 µM
- CC50 [8]: > 100 µM
- growth at 0.01 µM [9]: 106%
- growth at 1 µM [10]: 73%
- growth at 1 µM [11]: 64%
- growth at 0.001 µM [12]: 100%
- growth at 0.001 µM [13]: 93%
- growth at 10 µM [14]: 115%
- growth at 0.01 µM [15]: 91%
- growth at 10 µM [16]: 56%
- growth at 1 µM [17]: 55%
- growth at 1 µM [18]: 88%
- growth at 1 µM [19]: 48%
- growth at 0.1 µM [20]: 95%
- growth at 0.001 µM [21]: 97%
- growth at 0.1 µM [22]: 93%
- GI50 [23]: > 100 µM
- IC50 [23]: > 100 µM
- TGI [23]: > 100 µM
- CC50 [23]: > 100 µM
- GI50 [24]: 34.9 µM
- IC50 [24]: > 100 µM
- TGI [24]: > 100 µM
- CC50 [24]: > 100 µM
- TGI [25]: > 100 µM
- GI50 ([25]; Homo sapiens, U-251, 48 h): 5.36 µM
- IC50 ([25]; Homo sapiens, U-251, 48 h): 34.9 µM
- CC50 ([25]; Homo sapiens, U-251, 48 h): > 100 µM
- growth at 0.01 µM [26]: 98%
- growth at 0.1 µM [27]: 91%
- growth at 0.01 µM [28]: 103%
- GI50 [29]: > 100 µM
- IC50 [29]: > 100 µM
- TGI [29]: > 100 µM
- CC50 [29]: > 100 µM
